High-throughput results as filed in PubChem BioAssay.
Most compounds without a hit are left out; they make up all but 1.8% or so of the library.
CHRM5 PAM – human M5 muscarinic receptor positive allosteric modulators, primary screen, CHO-K1 cells, Fluo-8 calcium fluorescence. Muscarinic acetylcholine receptor M5 (Homo sapiens), P08912. CHO-K1 hM5, ACh EC20 PAM; 0% = ACh EC20, 100% = ACh EC100. activation, % at 3 µM. hit rate 0.3% among 360,000;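 active = activation above the run cutoff, the mean activation of all test compounds plus 3 SD, cut at about 18% in these data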
Target sequence (P08912 whole entry, looked up): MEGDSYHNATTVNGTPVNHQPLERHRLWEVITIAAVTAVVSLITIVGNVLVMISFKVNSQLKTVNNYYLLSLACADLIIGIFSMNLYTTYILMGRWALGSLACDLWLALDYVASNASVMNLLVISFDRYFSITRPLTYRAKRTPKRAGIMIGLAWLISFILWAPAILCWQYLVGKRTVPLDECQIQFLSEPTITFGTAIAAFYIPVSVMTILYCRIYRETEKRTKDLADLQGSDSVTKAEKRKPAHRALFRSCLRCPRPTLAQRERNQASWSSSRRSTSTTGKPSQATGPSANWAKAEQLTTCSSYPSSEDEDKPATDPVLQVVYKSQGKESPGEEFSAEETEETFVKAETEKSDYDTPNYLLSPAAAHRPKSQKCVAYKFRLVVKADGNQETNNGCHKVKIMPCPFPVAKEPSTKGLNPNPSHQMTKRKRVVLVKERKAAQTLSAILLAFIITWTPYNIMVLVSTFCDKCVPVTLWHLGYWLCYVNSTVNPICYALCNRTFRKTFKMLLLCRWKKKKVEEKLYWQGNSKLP
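system = human M5 receptor in CHO-K1 cells | reagent = EC20 acetylcholine as agonist stimulus | compound dosing = single-point, 3 µM nominal | incubation = Fluo-8 loading 80 min at 37 °C plus 30 min room temperature | detection = Fluo-8 calcium dye fluorescence, kinetic read | benchmarks = low control EC20 acetylcholine (0%), high control EC100 acetylcholine (100%)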
CHRM5 agonist – human M5 muscarinic receptor agonists, primary screen, CHO-K1 cells, Fluo-8 calcium fluorescence | activation, % at 3 µM | CHO-K1 hM5 cells; 0% DMSO wells, 100% maximal acetylcholine response | AID 624037, 2012 | hit rate 0.19% among 360,000;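 active = activation above the run's mean over test compounds plus 3 SD, cut at about 23% in these data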;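 also: signal is peak over basal fluorescence ratio across the kinetic read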
CHRM4 antagonist – human M4 muscarinic receptor antagonists, primary screen, CHO cells, Fluo-8 calcium fluorescence. Muscarinic acetylcholine receptor M4 (Homo sapiens), P08173. inhibition, % at 3 µM. hit rate 0.73% among 360,000. CHO-hM4 cells, ACh EC80;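 active = inhibition above its plate's cutoff, the mean inhibition of sample wells plus 3 SD, cut at about 27% in these data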;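 also: 0% = acetylcholine EC80 with DMSO and 100% = DMSO without agonist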
M4 ag – human M4 muscarinic receptor agonists, primary screen, CHO-K1 cells, Fluo-8 calcium fluorescence; CHO-K1 hM4/Gqi5; vehicle 0%, full acetylcholine response 100%; Muscarinic acetylcholine receptor M4 (Homo sapiens), P08173; hit rate 0.14% among 360,000; AID 624127, 2012; activation, % at 3 µM;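 active = activation above the run mean over all test wells plus 3 SD, cut at about 32% in these data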;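 also: peak over basal fluorescence ratio per well then scaled between controls; 0% = DMSO wells and 100% = acetylcholine at EC100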
CHRM5 antagonist – human M5 muscarinic receptor antagonists, primary screen, CHO cells, Fluo-8 calcium fluorescence. Muscarinic acetylcholine receptor M5 (Homo sapiens), P08912. CHO-hM5 cells, ACh EC80. inhibition, % at 3 µM. hit rate 0.59% among 360,000. AID 624040, 2012;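 active = inhibition above a per-plate cutoff, the mean of that plate's test compounds plus 3 SD, cut at about 27% in these data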;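 also: 0% = acetylcholine EC80 with DMSO and 100% = DMSO without agonist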
CHRM4 PAM – human M4 muscarinic receptor positive allosteric modulators, primary screen, CHO-K1 cells, Fluo-8 calcium fluorescence | CHO-K1 hM4/Gqi5, ACh EC20; 0% = ACh EC20, 100% = maximal ACh | activation, % at 3 µM | hit rate 0.4% among 360,000 | AID 624126, 2012;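 active = activation above its plate's cutoff, the mean activation of sample wells plus 3 SD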
* hit, by the source's call.

SMILES | CHRM5 PAM | CHRM5 agonist | CHRM4 antagonist | M4 ag | CHRM5 antagonist | CHRM4 PAM
O=C(NCC1CCCO1)c1ccc(Oc2ccc([N+](=O)[O-])cc2)cc1 (stereo not given) | -9 | 0 | 9 | 10 | 1 | -10
O=C(N/N=C/c1ccc(O)cc1)c1ccc(COc2cc(Cl)ccc2Cl)o1 | -6 | 35* | 20 | 25 | 12 | -9
CC1(C(=O)NCCC#N)CCN1C(=O)CC(c1ccccc1)c1ccccc1 (stereo not given) | -3 | 0 | -8 | 0 | -2 | 1
OC(C#CCN1CCCCC1)(c1ccccc1)c1ccccc1 | -36 | -21 | 100* | 2 | 100* | -18
Cc1cc(C(=O)N/N=C2/CC(C)CC(C)(C)C2)c(C)o1 (stereo not given) | -4 | -1 | -4 | 0 | -9 | 26*
Cn1c(=O)c2c(-c3ccccc3)n(-c3cc(Cl)c([N+](=O)[O-])cc3O)cc2n(C)c1=O | 1 | 2 | 2 | 5 | 0 | -3
C[C@H](CO)N1C[C@H](C)[C@@H](CN(C)C(=O)Oc2ccccc2)OCc2cn(nn2)CCCC1=O | 1 | 1 | -12 | 2 | 0 | 9
O=C(c1ccc(Cl)s1)N1CCN(C23CC4CC(CC(C4)C2)C3)CC1 | 3 | -9 | 5 | 0 | -23 | -12
O=C(CN1CCN(C(=O)CNC(=O)c2ccc3c(c2)OCO3)CC1)Nc1cccc(F)c1 | 19* | 1 | -17 | 1 | -8 | 8
CCCCC(=O)NC(=S)NNC(=O)c1ccc(Cl)cc1Cl | 5 | 1 | 8 | 3 | 11 | -2
CCCCCCCn1c2c(c(=N)c3ccccc31)CCC2 | -9 | -16 | 4 | 2 | 27* | -8
O=C(NNC(=O)c1cc(-c2cccnc2)nc2ccccc12)Nc1ccc(Cl)cc1 | -34 | 6 | 30* | 22 | 38* | -25
CN(C(=O)CSc1nc2ccccc2c(=O)n1-c1ccc(F)cc1)C1CCS(=O)(=O)C1 (stereo not given) | 3 | 0 | -2 | 2 | 2 | 4
S=c1[nH]nc(-c2ccncc2)n1/N=C/C(Cl)=C\c1ccccc1 | 1 | 38* | -16 | 5 | -12 | 26*
CN(C)CCOC(=O)C1(c2ccccc2)CCCC1 | -20 | -8 | 77* | 1 | 86* | -25
O=C(CS(=O)(=O)c1ccccc1)Nc1ccc(Br)cn1 | 20* | 0 | 12 | 1 | -7 | 10
CC(=NNc1nc2ccccc2o1)c1ncccn1 | -20 | 6 | 58* | 6 | 51* | -1
COc1ccc2c(c1)CCc1sc(NC(=O)c3ccco3)nc1-2 | 2 | 11 | -30 | 2 | -10 | 28*
O=C(O)C1C(c2ccccc2)C(C(=O)Oc2ccccc2)C1c1ccccc1 (stereo not given) | -2 | 0 | 2 | 0 | 5 | -4
COC(=O)CCC(=O)Nc1ccc(S(=O)(=O)N2CCCCCC2)cc1 | 19* | -1 | -15 | 1 | -7 | 21
Cc1cccc(C)c1NC(=O)CNC(=O)CNC(=O)c1ccc2c(c1)OCO2 | -1 | 4 | -11 | 0 | 8 | 23*
COC(=O)[C@H](CCSC)NC(=O)NCCC1=CCCCC1 | -21 | -1 | 9 | 1 | 35* | 0
OCCN(CC#CCC(O)(c1ccccc1)C1CCCC1)CCO (stereo not given) | 7 | -13 | -7 | 1 | -1 | -1
